Assay outcomes from PubChem.
Most compounds without a hit are left out; they make up all but 12% or so of the library.
Dynein cargo inh: dynein cargo transport inhibition; 220,000 tested, 0.47% active; 3617.4 mouse cells, GR-EGFP nuclear translocation imaging; test concentration mostly 20 µM; stimulated with dexamethasone, 1 µM; stronger effect = lower value; z-score, hits read low;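 active = plate z-score of nuclear minus cytoplasmic receptor signal below a set negative limit, without overly bright fluorescence or cell loss, cut at about -3.5 in these data, passing the limit was not always enough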;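 also: z-score of nuclear minus cytoplasmic ring GR-EGFP intensity difference per well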
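Buffer or medium: tet-free, stripped-serum medium; Also added: dexamethasone, 1.0 µM final; Technique: high-content fluorescence imaging after fixation; Times: 48 h induction, 1 h compound, 30 min dex at 37 °C; Read-out: per-cell GR-EGFP intensity, nucleus versus surrounding cytoplasmic ring, well-averaged.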
Autophagy HCS: autophagy modulation, high-content screen | MEF GFP-LC3 puncta imaging; test concentration mostly 10 µM | calls only at 10 µM (by protocol) | 190,000 tested, 0.98% active;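 active = percentage of spot-positive cells more than 3 SD above its plate mean, without a fluorescence outlier flag or 80% toxicity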
Lmaj promast: Leishmania major promastigote growth inhibition | Leishmania major promastigotes, resazurin fluorescence viability | inhibition, % at 10 µM | 200,000 tested, 9% active; in the data active = inhibition above about 50%;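 also: promastigotes grown with compound for 44 hours at 28 °C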
b-catenin transl: modulators of beta-catenin nuclear translocation | nuclear translocation activity, % at 5 µM | 190,000 tested, 0.3% active | AID 1665 | HeLa beta-catenin nuclear translocation, immunofluorescence imaging;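 active = nuclear translocation activity above 50% at 5 µM, with a well cell count of 50 or more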;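 also: per-cell ratio of nuclear to cytoplasmic median beta-catenin stain intensity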
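System: Human HeLa cells, endogenous beta-catenin | Compound dosing: 5 µM primary, 0.02–20 µM confirmation | Timing: 24 h compound exposure at 37°C, 5% CO2 | Measured by: Fluorescence imaging of beta-catenin antibody stain plus DAPI | Read-out basis: % activation of per-cell nuclear versus cytoplasmic median beta-catenin signal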
MT stabilize HCS: microtubule stabilization, imaging screen; HeLa tubulin immunostaining HCS, 24 h; share of cells brighter than vehicle mean+2SD; % tubulin-high responders, % at 10 µM; 200,000 tested, 0.83% active; AID 2205;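 active = plate Z-score above 3 for both tubulin-high and condensed-nucleus cell shares, with cell loss under 80%, at 10 µM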;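 also: anti alpha tubulin signal scored within the nucleus-defined area of each cell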
CHOP inh: blocks CHOP induction under ER stress | CHO-K1 CHOP-promoter luciferase, tunicamycin-induced, 15-18 h | inhibition, % at 10 µM | 220,000 tested, 3.8% active | AID 2732;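 active = compounds that reduced the stress-induced luciferase reporter signal by more than about 70% of percent inhibition, limit read from the data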
CHOP confirm: confirmation of CHOP induction inhibitors; inhibition, % at 10 µM; shares compounds with CHOP inh; 2,100 tested, 45% active; CHO-CHOP promoter luciferase reporter, tunicamycin-induced, luminescence; AID 504437;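 active = mean of three repeat readings of reporter signal inhibition above a set limit, cut at about 70% in these data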
Each line names hits and unclear results; the compound was inactive in the other large screens (follow-up assays come after a bar, where shown).

CCN1/C(=C/C(C)=O)Sc2ccc(OC)cc21	none
NC(=O)COC(=O)c1c2c(nc3ccccc13)CCCC2	none
O=C(Cn1cccc1C(=O)c1ccccc1)NCCC1=CCCCC1	none
O=S(=O)(N/N=C/c1ccc(Cl)cc1)c1ccc(Cc2ncc(C(F)(F)F)cc2Cl)s1	CHOP inh 100.0 | CHOP confirm 91.4
O=c1cc(NS(=O)(=O)c2ccccc2)nc(SCc2ccccc2Cl)[nH]1	none
Cc1cccc(NC2=C/C(=N/S(=O)(=O)c3cccs3)c3ccccc3C2=O)c1	CHOP inh 106 | CHOP confirm 114
CCc1cccc(NC(=O)CSc2nc3c(c(=O)[nH]2)CCCC3)c1	none
CC1CCN(C(=O)/C(=C/c2ccccc2Cl)c2ccccc2)CC1	CHOP inh 101 | CHOP confirm 88
Cc1ccccc1N1CC(=O)N(c2ccccc2C)CC1=O	none
COc1ccc2ccccc2c1CNC(=O)CC1C(=O)NCCN1CC(C)(C)C (stereo unspecified)	none (no result: Autophagy HCS, Lmaj promast, MT stabilize HCS)
O=C(COC(=O)/C=C/c1cccc(Br)c1)NCCC1=CCCCC1	CHOP inh 96 | CHOP confirm inactive
COc1ccccc1-n1c(CNC(=O)c2ccco2)nnc1SCC(=O)Nc1nccs1	none
CCOC(=O)c1c2ccc(OCC(=O)N/N=C/c3ccc(C)cc3)cc2n2ccccc12	Autophagy HCS active, CHOP inh 104 | CHOP confirm 114
Cc1[nH]n(-c2ccccc2)c(=O)c1N=Nc1ccccc1O	CHOP inh 105 (no result: MT stabilize HCS) | CHOP confirm inactive
O=C(Nc1ccccc1CC[N+](=O)[O-])N1CCN(c2ccccc2)CC1	none
C/C(=N\NC(=O)COc1ccccc1-c1ccccc1)c1ccc(O)cc1O	CHOP inh 104 (no result: Autophagy HCS, Lmaj promast, MT stabilize HCS) | CHOP confirm inactive
COc1ccc(C2CC(c3ccccc3)=NN2C(=O)CN2N=NC3C(=O)N(c4cccc(F)c4)C(=O)C32)cc1 (stereo unspecified)	none (no result: b-catenin transl)
Nc1ccc2c(c1)C(=O)C(=O)c1ccccc1-2	Lmaj promast 100 (no result: b-catenin transl, CHOP inh) | CHOP confirm 140
CCCCC(=O)/C=C/n1c(=S)oc2ccccc21	CHOP inh 108 | CHOP confirm inactive
Cc1ccc(Nc2nc(Cl)c(C=O)s2)cc1Cl	CHOP inh 96.1 | CHOP confirm inactive
CCCCC1=CC2=C(c3ccco3)C(=O)C(C)(OC(=O)c3ccc(OC)cc3)C(=O)C2=CN1Cc1ccccc1 (stereo unspecified)	CHOP inh 105 (no result: Autophagy HCS, Lmaj promast, MT stabilize HCS) | CHOP confirm 73
Oc1ccc(Br)cc1-c1cc(-c2ccc(Cl)cc2)n[nH]1	CHOP inh 104 | CHOP confirm inactive
Cc1ccc(/C=C2\SC(=S)N(CCCC(=O)Nc3ccccn3)C2=O)cc1	CHOP inh 111 | CHOP confirm 114
CN(C)c1ncc(C2=C(Cl)C(=O)C(N3CCCC3)=C(Cl)C2=O)s1	CHOP inh 108 (no result: b-catenin transl) | CHOP confirm inactive
O=C(Cc1csc(N2CCOCC2)n1)N/N=C/c1ccc(F)cc1	none
O=C(CSc1nc2c(cnn2-c2ccccc2)c(=O)[nH]1)N1CCCCC1	none (no result: Autophagy HCS, Lmaj promast, MT stabilize HCS)
CCOc1ccc(-c2nc(CSCC(=O)NCc3ccco3)c(C)o2)cc1	CHOP inh 106 | CHOP confirm 118
CC(C)N=c1scc(-c2ccco2)n1/N=C/c1ccc(O)c(O)c1	Lmaj promast 99, CHOP inh 100 | CHOP confirm inactive
Cc1cc(C)c2nc(C(F)(F)F)c(C#N)c(N)c2c1	CHOP inh 106.5 (no result: b-catenin transl) | CHOP confirm 116.3
Cc1ccc(S(=O)(=O)/N=C2/C=C(C3C(=O)CC(C)(C)CC3=O)C(=O)c3ccccc32)cc1	none
CCOC(=O)C1=C(N)c2ccccc2CC1C(C)C (stereo unspecified)	CHOP inh 99.6 (no result: b-catenin transl) | CHOP confirm inactive
Cc1ccccc1Nc1nnc(SCC2CCCCO2)s1 (stereo unspecified)	none
O=C1CNC(=O)/C(=C/c2ccco2)N1	none
O=C(CSc1ccc(-c2ccco2)nn1)c1ccc(F)cc1	none
O=C(N/N=C/c1ccc(O)c2ncccc12)c1cccc(Br)c1	Lmaj promast 100, CHOP inh 105 | CHOP confirm inactive
